Measured values published in ChEMBL document CHEMBL1125019 (J Med Chem, 1990).
pIC50: −log10 of the molar value.

Tests used:
D(2) dopamine receptor = D(2) dopamine receptor (Rattus norvegicus, UniProt P61169); test: Binding affinity against Dopamine receptor D2 from rat brain corpus striatum membrane
D(1A) dopamine receptor = D(1A) dopamine receptor (Rattus norvegicus, UniProt P18901); test: Binding affinity against Dopamine receptor D1 from rat brain corpus striatum membrane
In short: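 Four to six concentrations of each test agent. IC50 ± SEM obtained by computer-assisted curve fitting; Ki derived from IC50 using the Kd and ligand concentration.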

Chain of D(1A) dopamine receptor (P18901 whole entry): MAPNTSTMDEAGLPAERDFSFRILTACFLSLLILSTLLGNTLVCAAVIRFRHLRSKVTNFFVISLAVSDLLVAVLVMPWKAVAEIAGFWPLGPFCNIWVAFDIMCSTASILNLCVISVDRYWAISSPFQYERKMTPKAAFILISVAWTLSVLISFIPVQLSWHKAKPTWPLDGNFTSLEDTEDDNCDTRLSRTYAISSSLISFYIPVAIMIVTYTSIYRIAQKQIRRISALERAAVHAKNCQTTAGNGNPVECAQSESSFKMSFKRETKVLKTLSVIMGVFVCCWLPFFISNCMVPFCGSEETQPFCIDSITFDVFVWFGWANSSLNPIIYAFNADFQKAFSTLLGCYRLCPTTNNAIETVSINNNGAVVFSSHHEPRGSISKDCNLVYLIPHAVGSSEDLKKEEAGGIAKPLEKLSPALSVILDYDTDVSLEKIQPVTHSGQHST
Chain of D(2) dopamine receptor (P61169 whole entry): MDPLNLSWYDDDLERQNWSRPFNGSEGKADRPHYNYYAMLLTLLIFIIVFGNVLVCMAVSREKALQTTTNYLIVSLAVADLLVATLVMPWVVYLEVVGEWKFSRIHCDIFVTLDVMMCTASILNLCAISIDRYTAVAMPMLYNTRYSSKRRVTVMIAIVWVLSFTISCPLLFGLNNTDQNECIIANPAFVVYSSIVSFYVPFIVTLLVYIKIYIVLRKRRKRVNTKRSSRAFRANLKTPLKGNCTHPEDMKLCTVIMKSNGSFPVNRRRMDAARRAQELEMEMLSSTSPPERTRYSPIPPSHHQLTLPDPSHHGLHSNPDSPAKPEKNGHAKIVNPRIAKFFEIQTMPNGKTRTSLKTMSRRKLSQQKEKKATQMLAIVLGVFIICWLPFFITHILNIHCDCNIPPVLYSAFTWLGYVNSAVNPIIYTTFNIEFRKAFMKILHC

SMILES | pIC50 (D(2) dopamine receptor) | pIC50 (D(1A) dopamine receptor)
CCCN1CCc2cc(F)cc3c2[C@H]1Cc1ccc(O)c(O)c1-3 | 10.15 | 5.89
CCCN1CCc2cc(F)cc3c2[C@H]1Cc1ccc2c(c1-3)OCO2 | 7.01 | 5.51
CCCN1CCc2cc(N)cc3c2[C@H]1Cc1ccc(O)c(O)c1-3 | 8.26 | < 5.00
CCCN1CCc2cc(N)cc3c2[C@H]1Cc1ccc2c(c1-3)OCO2 | 6.15 | < 5.00
CCCN1CCc2cc(O)cc3c2[C@H]1Cc1ccc(O)c(O)c1-3 | 9.49 | 5.76
CCCN1CCc2cc(Br)cc3c2[C@H]1Cc1ccc(O)c(O)c1-3 | 9.05 | 6.01
CCCN1CCc2cc(OC)cc3c2[C@H]1Cc1ccc(O)c(O)c1-3 | 8.99 | 5.48
